Hits are enriched below; roughly 3.9% of the tested compounds scored in any of these assays.
AHR activator = activates the human aryl hydrocarbon receptor; AHR-responsive luciferase reporter cells, luminescence; AID 2796; P35869; actives 2.5% (n = 320,000); activation, % at 5 µM; in the data active means activation above about 47%;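 further: 0% = vehicle wells and 100% = reference agonist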
SR-BI DiI inh = mouse SR-BI HDL lipid transfer inhibition; actives 0.96% (n = 320,000); AID 488896; inhibition, % at 12.5 µM; ldlA[mSR-BI] CHO cells, DiI-HDL uptake fluorescence, 3 h; Q61009;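 active means mean replicate inhibition of at least 70% and a set share of replicates each scoring 70 or more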;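 further: 0% = median of neutral control wells and 100% = median of positive control wells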
HIF act = HIF pathway transcriptional activation; U2OS HRE-luciferase reporter, luminescence; normalized: DMSO 0%, desferrioxamine 100%; actives 0.32% (n = 300,000); activation, % at 7.5 µM (by protocol);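 active means mean activation of at least 10% of the iron chelator positive control signal, with at least half of replicates also reaching 10%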
FXN GAA850 act = increases GAA850 frataxin promoter reporter activity. HEK293 lucGAA850 FXN promoter luciferase reporter, 24 h; percent of 10 µM SAHA response. activation, % at 6 µM. actives 0.56% (n = 360,000). AID 540364;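 active means activation above the average of all compounds screened plus 3 SD, cutoff fixed separately per campaign, cut at about 7.5% in these data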;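 further: 0% = DMSO wells and 100% = 10 µM SAHA wells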
ABCB6 inh 2 = inhibitors of human ABC transporter ABCB6 | actives 0.19% (n = 360,000) | K562-ABCB6 porphyrin accumulation, flow cytometry, 1 h; active compounds read low | fluorescence ratio to DMSO, % at 10 µM | AID 602162;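 active means fluorescence ratio to DMSO below 75%, the collection mean minus 3 SD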;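 further: signal is porphyrin accumulated inside mitochondria; 100% equals median channel fluorescence of DMSO control wells; lower ratio means ABCB6 inhibition with less porphyrin fluorescence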
Target sequence (Q9NP58 whole entry, looked up): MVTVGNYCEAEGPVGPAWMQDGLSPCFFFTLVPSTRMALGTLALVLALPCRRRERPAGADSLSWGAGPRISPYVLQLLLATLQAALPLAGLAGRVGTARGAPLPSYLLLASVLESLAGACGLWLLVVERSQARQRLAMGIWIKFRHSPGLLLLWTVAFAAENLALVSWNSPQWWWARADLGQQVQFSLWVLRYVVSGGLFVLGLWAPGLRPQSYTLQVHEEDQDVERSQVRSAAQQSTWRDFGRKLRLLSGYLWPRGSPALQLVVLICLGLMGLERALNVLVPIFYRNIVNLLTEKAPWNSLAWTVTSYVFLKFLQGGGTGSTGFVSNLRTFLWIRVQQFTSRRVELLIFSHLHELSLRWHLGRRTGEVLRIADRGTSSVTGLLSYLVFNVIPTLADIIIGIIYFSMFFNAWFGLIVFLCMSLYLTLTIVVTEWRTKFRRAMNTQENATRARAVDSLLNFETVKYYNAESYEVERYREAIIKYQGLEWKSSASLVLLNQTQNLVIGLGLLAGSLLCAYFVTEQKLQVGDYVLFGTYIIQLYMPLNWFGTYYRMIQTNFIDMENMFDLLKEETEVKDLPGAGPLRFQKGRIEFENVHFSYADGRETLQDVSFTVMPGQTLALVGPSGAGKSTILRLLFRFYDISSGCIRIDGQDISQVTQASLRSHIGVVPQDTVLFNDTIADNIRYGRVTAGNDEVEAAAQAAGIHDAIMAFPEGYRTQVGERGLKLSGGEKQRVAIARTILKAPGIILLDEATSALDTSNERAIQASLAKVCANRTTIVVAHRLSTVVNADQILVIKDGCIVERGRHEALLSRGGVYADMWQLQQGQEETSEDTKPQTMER
SR-BI DiI-HDL act = activators of SR-BI mediated HDL lipid uptake; actives 0.096% (n = 320,000); CHO ldlA[mSR-BI] cells, DiI-HDL uptake fluorescence, 3 h; 100 = double the neutral-control signal; activation, % at 12.5 µM; AID 504775;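 active means mean replicate activation of at least 60% and every replicate at or above 60%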;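 further: 0% = median plate neutral-control signal and 100% = twice that signal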
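system = CHO ldlA[mSR-BI] cells, LDL receptor-null, SR-BI overexpressing | medium = Ham's F12 with 0.5% BSA, HEPES 25 mM, pH 7.4 | probe or stimulus = DiI-HDL 10 µg/mL | compound dosing = single-point compound dose | incubation = compound exposure 3 h, 37 °C | technique = DiI fluorescence, bottom read | read-out = cell-associated DiI fluorescence as measure of HDL uptake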
* hit, by the source's call; i = inactive; ? = inconclusive; nt = not tested or not shown.

SMILES | AHR activator | SR-BI DiI inh | HIF act | FXN GAA850 act | ABCB6 inh 2 | SR-BI DiI-HDL act
O=C(O)c1c(C(=O)N2N=C3/C(=C/c4ccccc4)CCCC3C2c2ccccc2)cccc1[N+](=O)[O-] (centres undefined) | 78.4* | -4.8 | 0.6 | 1.2 | 96.0 | 4.8
CCOC(=O)c1nnc(-c2ccc(C)cc2)nc1N1CCSCC1 | 56.6* | 62.0 | -0.2 | 5.2 | 98.0 | -62.0
CCc1ccc(-c2cn3nc(C)c(C)nc3n2)cc1 | 0.1 | -7.0 | -2.8 | -5.8 | 106.0 | 7.0
O=C(CCC(=O)NCCCc1ccccc1)NCCCc1ccccc1 | -2.7 | -61.7 | -0.1 | 0.0 | 92.0 | 61.7*
O=C(N/N=C/c1ccc[nH]1)c1c[nH]c2ccccc12 | nt | 8.8 | 4.4 | 1.6 | 105.0 | -8.8
Cn1c(C(=O)O)c(S(=O)(=O)c2ccc(Cl)cc2)c2ccccc21 | 4.1 | -9.4 | -0.4 | 0.4 | 105.0 | 9.4
O=C(NNc1nc2c(F)cc(F)cc2s1)C1COc2ccccc2O1 (centres undefined) | 5.5 | -9.1 | -0.6 | 1.7 | 102.0 | 9.1
O=C1CC(c2ccccc2)CC(O)=C1C=Nc1ccccc1Cl (centres undefined) | 6.5 | 13.1 | 0.0 | -1.2 | 101.0 | -13.1
COc1ccc(-c2sc3ccc(OC)cc3c2C#Cc2cncn2C)cc1 | 75.5* | ? | nt | -1.5 | 99.0 | -72.0
CCN(CC)C(=O)c1[nH]cnc1C(=O)Nc1cccc(C)c1 | 54.0* | -9.1 | nt | 1.0 | 97.0 | 9.1
CCOc1ccc(-n2c(N)c(-c3nc4ccccc4[nH]3)sc2=S)cc1 | 72.0* | 31.4 | 1.2 | 1.6 | 97.0 | -31.4
CN1\C(=C/C=C/C=C/C=[N+](C)C)C(C)(C)c2ccccc21 | nt | -182.1 | -1.8 | -2.8 | i | 182.1*
Cc1ccccc1C(=O)Nc1cccc(NC(=O)c2ccc(F)cc2)c1 | 13.6 | 78.8* | 1.3 | 4.1 | 102.0 | -78.8
O=C(O)c1ccc(S(=O)(=O)/N=C2\C=C(Nc3ccccc3F)C(=O)c3ccccc32)cc1 | 69.6* | 5.6 | -0.8 | -5.5 | 108.0 | -5.6
O=C(CCCN1Cc2ccccc2C1)c1ccc(F)cc1 | -1.5 | -24.1 | 0.1 | 5.6 | 104.0 | 24.2
COc1ccccc1-n1nnnc1SCC(=O)NCC1CCCO1 (centres undefined) | 1.8 | -12.8 | 0.9 | -1.2 | 96.0 | 12.8
O=C(NN=Cc1c(O)ccc2ccccc12)c1ccc2c(c1)OCO2 | 6.0 | 123.9* | nt | -4.9 | 98.0 | -123.9
O=C(Nc1ccccc1Cl)c1ccc(C(=O)Nc2ccccc2Cl)cc1 | nt | -30.3 | nt | 1.3 | 99.0 | 30.3
COCCn1c(SCC(=O)Nc2ccc(F)cc2F)nc2c([nH]c3ccccc32)c1=O | 70.8* | 9.8 | -0.2 | 3.3 | 95.0 | -9.8
CCOC(=O)c1c(-c2ccncc2)csc1N | 26.2 | 13.7 | -0.3 | -2.2 | 94.0 | -13.7
O=S(=O)(O/N=C1\CCCc2ccccc21)c1ccc(Cl)cc1 | 0.5 | -1.3 | -0.5 | 1.4 | 92.0 | 1.3
Cc1cc(NC(=O)Nc2ccc(F)c(Cl)c2)no1 | 0.6 | 5.1 | 1.2 | 1.0 | 95.0 | -5.1
COC(=O)c1cccc(NC(=O)/C=C/c2cccc([N+](=O)[O-])c2)c1 | -1.9 | 72.8* | 1.4 | -2.3 | 96.0 | -72.8
N#C/C(=C1\CCCN1)c1ccc2ccccc2n1 | 21.1 | 42.3 | 0.0 | -1.5 | nt | -42.3
O=C(CSc1nnc(-c2ccncc2)n1Cc1ccco1)c1ccc(Cl)cc1 | 5.5 | 14.3 | 0.7 | 4.4 | 94.0 | -14.3
CC1CCN(Cc2nnnn2CCCC(=O)NCCc2cnn(C)c2)CC1 | -0.7 | -7.0 | 67.0* | 1.2 | 106.0 | 7.0
CCOC(=O)C1=C(COC(=O)/C=C/c2cc(OC)c(OC)c(OC)c2)NC(=O)NC1C (centres undefined) | 1.7 | 81.2* | 0.0 | 0.2 | 96.0 | -81.2
CCCc1cc(=O)[nH]c(Nc2ccc(N3CCCCC3)cc2)n1 | 28.1 | 0.5 | 0.3 | -3.3 | 97.0 | -0.5
Cc1ccsc1/C=N/Nc1nc2ccccc2[nH]1 | nt | 4.6 | 2.8 | 7.4 | 101.0 | -4.6
CC(C)N=C(Nc1ccc(Cl)cc1)c1cccnc1 | 79.2* | -10.1 | -0.4 | 0.3 | 94.0 | 10.1
